pIC50: −log10 of the molar value.
Columns and labels:
Cytochrome P450 3A4 [1] = molecular target: T1, Cytochrome P450 3A4 (Homo sapiens, UniProt P08684); experiment: Inhibition of CYP3A4 in human liver microsomes assessed as reduction in testosterone 6beta-hydroxylation; assay type: ADME
Cytochrome P450 3A4 [2] = molecular target: T1, Cytochrome P450 3A4; experiment: Inhibition of CYP3A4 in human liver microsomes assessed as reduction in midazolam 1'-hydroxylation; assay type: ADME
[3] = Solubility in basic pH; assay type: physicochemical
Platelet [4] = experiment: Inhibition of ADP-induced platelet aggregation in human platelet rich plasma by in-vitro light transmission aggregometry assay; assay type: functional
In short: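 Human platelet-rich plasma incubated with compound, aggregation induced by 3 µM ADP and read by light transmission aggregometry; IC₅₀ derived from concentration–response curve.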

Liver microsome [5] = experiment: Metabolic stability assay in rat liver microsomes assessed as parent drug disappearance at 1 uM after 20 mins by HPLC and mass spectrometry method; assay type: ADME
[6] = Solubility in neutral pH; assay type: physicochemical
[7] = Protein binding in human plasma; assay type: ADME, cell-free; settings: read-out: PPB (converted)
[8] = Potency shift, ratio of IC50 for inhibition of ADP-induced platelet aggregation in human platelet rich plasma to IC50 for displacement of [3H]-2-methyl-thio-adenosine 5'-diphosphate from human recombinant P2Y12 expressed in CHO cell membranes
P2Y purinoceptor 12 = P2Y purinoceptor 12 (Homo sapiens, UniProt Q9H244); experiment: Displacement of [3H]-2-methyl-thio-adenosine 5'-diphosphate from human recombinant P2Y12 expressed in CHO cell membranes by scintillation counting method
Sequence of P2Y purinoceptor 12 (Q9H244 whole entry): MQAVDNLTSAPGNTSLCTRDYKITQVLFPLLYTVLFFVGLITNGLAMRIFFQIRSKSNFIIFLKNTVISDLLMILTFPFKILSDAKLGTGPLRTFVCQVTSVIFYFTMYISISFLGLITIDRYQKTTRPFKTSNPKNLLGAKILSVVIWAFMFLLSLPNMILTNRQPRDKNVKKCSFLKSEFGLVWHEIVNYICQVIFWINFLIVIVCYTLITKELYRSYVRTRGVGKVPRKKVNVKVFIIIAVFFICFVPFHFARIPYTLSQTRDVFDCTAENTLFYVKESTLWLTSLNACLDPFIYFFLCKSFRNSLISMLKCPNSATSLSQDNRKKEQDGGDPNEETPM
In short: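 CHO cells expressing recombinant P2Y₁₂ receptors, incubated with tritium-labeled 2-methyl-thio-adenosine 5'-diphosphate plus test compound; IC₅₀ from displacement curves, each point in triplicate; reference compound run with every compound set, and set re-analyzed if its IC₅₀ fell outside pre-set 95% confidence interval.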

Liver microsome [9] = experiment: Metabolic stability assay in human liver microsomes assessed as parent drug disappearance at 1 uM after 20 mins by HPLC and mass spectrometry method; assay type: ADME
Cytochrome P450 2C9 = Cytochrome P450 2C9 (Homo sapiens, UniProt P11712); experiment: Inhibition of CYP2C9 in human liver microsomes assessed as reduction in diclofenac 4'-hydroxylation; assay type: ADME
Sequence of Cytochrome P450 2C9 (P11712 whole entry): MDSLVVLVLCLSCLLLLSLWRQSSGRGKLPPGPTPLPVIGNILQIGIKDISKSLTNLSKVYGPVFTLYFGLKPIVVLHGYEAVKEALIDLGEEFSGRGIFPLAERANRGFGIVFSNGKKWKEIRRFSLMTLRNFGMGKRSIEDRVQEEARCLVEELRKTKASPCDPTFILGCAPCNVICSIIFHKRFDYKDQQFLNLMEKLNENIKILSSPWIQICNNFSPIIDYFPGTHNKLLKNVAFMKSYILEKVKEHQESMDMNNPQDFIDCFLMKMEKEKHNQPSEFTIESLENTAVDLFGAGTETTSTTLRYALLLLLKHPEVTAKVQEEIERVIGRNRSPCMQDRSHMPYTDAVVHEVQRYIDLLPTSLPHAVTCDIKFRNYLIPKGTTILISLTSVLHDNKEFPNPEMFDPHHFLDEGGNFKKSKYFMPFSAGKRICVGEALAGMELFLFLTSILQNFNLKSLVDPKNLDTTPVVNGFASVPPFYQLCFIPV

[10] = molecular target: Voltage-gated inwardly rectifying potassium channel KCNH2 (Homo sapiens, UniProt Q12809); experiment: Inhibition of human ERG expressed in HEK cells by patch-clamp assay; assay type: cell-based; settings: hek293
Sequence of Voltage-gated inwardly rectifying potassium channel KCNH2 (Q12809 whole entry): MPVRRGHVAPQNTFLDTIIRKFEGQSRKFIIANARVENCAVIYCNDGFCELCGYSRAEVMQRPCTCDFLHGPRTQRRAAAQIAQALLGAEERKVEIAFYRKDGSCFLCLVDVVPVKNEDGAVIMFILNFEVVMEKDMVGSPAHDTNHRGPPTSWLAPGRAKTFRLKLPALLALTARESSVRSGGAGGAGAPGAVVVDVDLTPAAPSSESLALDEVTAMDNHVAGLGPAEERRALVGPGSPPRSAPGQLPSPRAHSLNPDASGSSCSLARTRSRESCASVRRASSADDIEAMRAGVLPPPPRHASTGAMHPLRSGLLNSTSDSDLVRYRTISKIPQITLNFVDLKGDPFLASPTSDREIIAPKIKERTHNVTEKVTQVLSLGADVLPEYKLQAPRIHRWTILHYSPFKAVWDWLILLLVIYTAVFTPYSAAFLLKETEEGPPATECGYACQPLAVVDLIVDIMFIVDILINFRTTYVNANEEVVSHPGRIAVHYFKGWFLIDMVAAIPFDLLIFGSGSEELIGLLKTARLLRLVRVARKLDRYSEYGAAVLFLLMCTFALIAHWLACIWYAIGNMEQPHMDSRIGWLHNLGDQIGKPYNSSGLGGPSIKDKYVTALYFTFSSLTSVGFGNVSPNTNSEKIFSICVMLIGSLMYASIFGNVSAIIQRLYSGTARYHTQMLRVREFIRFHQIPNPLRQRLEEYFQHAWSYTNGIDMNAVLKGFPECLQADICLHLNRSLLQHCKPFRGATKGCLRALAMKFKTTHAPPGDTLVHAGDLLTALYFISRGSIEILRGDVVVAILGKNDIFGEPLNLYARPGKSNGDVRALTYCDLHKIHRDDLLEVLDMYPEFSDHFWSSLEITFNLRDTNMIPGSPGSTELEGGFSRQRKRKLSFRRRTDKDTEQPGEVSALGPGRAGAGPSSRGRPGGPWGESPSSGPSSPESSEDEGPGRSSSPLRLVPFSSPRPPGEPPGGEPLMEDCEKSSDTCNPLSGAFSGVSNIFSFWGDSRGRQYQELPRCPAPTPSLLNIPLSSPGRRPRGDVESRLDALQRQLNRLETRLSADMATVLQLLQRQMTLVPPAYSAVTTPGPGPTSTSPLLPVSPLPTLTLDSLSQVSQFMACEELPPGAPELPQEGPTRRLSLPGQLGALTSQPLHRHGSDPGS

Cytochrome P450 2D6 = Cytochrome P450 2D6 (Homo sapiens, UniProt P10635); experiment: Inhibition of CYP2D6 in human liver microsomes assessed as reduction in dextromethorphan-O demethylation; assay type: ADME
Sequence of Cytochrome P450 2D6 (P10635 whole entry): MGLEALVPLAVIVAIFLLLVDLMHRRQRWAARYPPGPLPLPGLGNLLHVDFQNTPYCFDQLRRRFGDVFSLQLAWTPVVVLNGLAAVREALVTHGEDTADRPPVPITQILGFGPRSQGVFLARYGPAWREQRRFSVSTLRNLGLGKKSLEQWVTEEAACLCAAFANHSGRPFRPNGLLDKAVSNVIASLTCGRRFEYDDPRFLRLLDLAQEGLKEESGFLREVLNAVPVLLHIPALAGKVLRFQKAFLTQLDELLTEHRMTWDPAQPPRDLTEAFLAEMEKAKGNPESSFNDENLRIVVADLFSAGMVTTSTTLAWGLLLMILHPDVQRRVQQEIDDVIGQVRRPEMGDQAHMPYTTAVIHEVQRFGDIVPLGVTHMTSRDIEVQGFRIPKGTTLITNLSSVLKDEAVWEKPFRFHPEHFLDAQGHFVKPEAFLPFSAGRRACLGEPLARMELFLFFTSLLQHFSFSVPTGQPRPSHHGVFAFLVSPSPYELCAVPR

[11] = Clearance in Wistar rat at 1 mg/kg, iv; assay type: ADME, organism-based; design: dose 1 mg/kg, route intravenous; settings: in vivo
In short: (§1)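 Rats dosed by iv infusion at 1 mg/kg (n = 2) or orally at 10 mg/kg (n = 3); plasma levels measured, limit of quantification ca. 1 ng/mL.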

[12] = AUC in Wistar rat at 10 mg/kg, po; assay type: ADME, organism-based, Plasma; design: dose 10 mg/kg, route oral; settings: Wistar, plasma; in short: as §1
Platelet [13] = experiment: Inhibition of ADP-induced platelet aggregation in human platelet rich plasma assessed as remaining activity at 100 nM by in-vitro light transmission aggregometry assay; assay type: functional
In short: (§2)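 Light transmission aggregometry in human platelet-rich plasma; compound incubated, aggregation triggered with 3 µM ADP; remaining activity (RA) recorded at a single compound level (1000, 500 or 100 nM).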

[14] = Cmax in Wistar rat at 10 mg/kg, po; assay type: ADME, organism-based; design: dose 10 mg/kg, route oral; settings: Wistar, in vivo; in short: as §1
[15] = Oral bioavailability in Wistar rat at 10 mg/kg; assay type: ADME, organism-based; settings: Wistar, in vivo; in short: as §1
Platelet [16] = experiment: Inhibition of ADP-induced platelet aggregation in human platelet rich plasma assessed as remaining activity at 500 nM by in-vitro light transmission aggregometry assay; assay type: functional; in short: as §2
[17] = Volume of distribution at steady state in Wistar rat at 1 mg/kg, iv or 10 mg/kg, po; assay type: ADME, organism-based; settings: in vivo, read-out: Vdss; in short: as §1
[18] = Half life in Wistar rat at 1 mg/kg, iv or 10 mg/kg, po; assay type: ADME, organism-based; settings: in vivo; in short: as §1
Platelet [19] = experiment: Inhibition of ADP-induced platelet aggregation in human platelet rich plasma assessed as remaining activity at 1000 nM by in-vitro light transmission aggregometry assay; assay type: functional; in short: as §2

T1 sequence (P08684 whole entry): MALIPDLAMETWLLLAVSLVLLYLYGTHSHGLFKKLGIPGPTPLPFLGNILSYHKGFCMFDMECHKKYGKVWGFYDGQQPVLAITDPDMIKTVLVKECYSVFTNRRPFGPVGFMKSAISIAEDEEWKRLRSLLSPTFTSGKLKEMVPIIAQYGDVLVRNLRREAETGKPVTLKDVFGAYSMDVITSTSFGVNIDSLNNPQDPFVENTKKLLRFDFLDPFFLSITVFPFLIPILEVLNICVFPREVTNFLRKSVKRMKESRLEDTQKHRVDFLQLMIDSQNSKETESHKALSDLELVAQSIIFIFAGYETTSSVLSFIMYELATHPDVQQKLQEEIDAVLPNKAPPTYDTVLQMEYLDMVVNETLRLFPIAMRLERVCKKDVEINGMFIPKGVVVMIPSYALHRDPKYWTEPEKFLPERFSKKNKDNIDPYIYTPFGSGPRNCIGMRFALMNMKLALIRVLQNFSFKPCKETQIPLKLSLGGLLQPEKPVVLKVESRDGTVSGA

Row | Compound | inhibition (INH) (Cytochrome P450 3A4 [1]) | inhibition (INH) (Cytochrome P450 3A4 [2]) | solubility [3] | pIC50 (Platelet [4]; Homo sapiens, Platelet, Plasma) | Stability (Liver microsome [5]) | solubility [6] | fraction unbound [7] | pIC50 (P2Y purinoceptor 12) | Stability (Liver microsome [9]) | inhibition (INH) (Cytochrome P450 2C9) | inhibition (INH) (Cytochrome P450 2D6) | Ratio IC50 [8] | inhibition (INH) [10] | Activity (Platelet [13]) [%] | Activity (Platelet [16]) [%] | Activity (Platelet [19]) [%] | also measured
1 | CCOC(=O)N1CCN(C(=O)[C@H](CCC(=O)O)NC(=O)c2cc(C3CC3)nc(-c3ccccc3)n2)CC1 | Not Active | Not Active | soluble | 5.49 | Stable | soluble | 0.003 | 7.23 | Stable | Not Active | Not Active | 54 | Not Active | – | – | – | –
2 | CCCNc1cc(C(=O)N[C@@H](CCC(=O)O)C(=O)N2CCN(C(=O)OCC)CC2)nc(-c2ccccc2)n1 | Not Active | Not Active | soluble | 5.42 | Stable | soluble | 0.015 | 6.79 | Stable | Not Active | Not Active | 24 | Not Active | – | – | – | –
3 | CCOC(=O)N1CCN(C(=O)[C@H](CCC(=O)O)NC(=O)c2cc(C(C)C)nc(-c3ccccc3)n2)CC1 | Not Active | Not Active | soluble | 5.94 | Stable | soluble | – | 7.28 | Stable | Not Active | Not Active | 22 | Not Active | – | >60 | >30 | –
4 | CCCCc1cc(C(=O)N[C@@H](CCC(=O)O)C(=O)N2CCN(C(=O)OCC)CC2)nc(-c2ccccc2)n1 | Not Active | Not Active | soluble | 5.71 | Stable | soluble | 0.007 | – | Stable | Not Active | Not Active | 20 | Not Active | – | >60 | >30 | –
5 | CCOC(=O)N1CCN(C(=O)[C@H](CCC(=O)O)NC(=O)c2cc(NS(=O)(=O)CC)nc(-c3ccccc3)n2)CC1 | Not Active | Not Active | soluble | – | Stable | soluble | – | 6.85 | Stable | Not Active | Not Active | – | Not Active | – | >60 | >30 | –
6 | CCOC(=O)N1CCN(C(=O)[C@H](CCC(=O)O)NC(=O)c2cc(CCCO)nc(-c3ccccc3)n2)CC1 | Not Active | Not Active | soluble | 6.58 | Stable | soluble | 0.128 | 6.66 | Stable | Not Active | Not Active | 1.2 | Not Active | <70 | <30 | – | –
7 | CCOC(=O)N1CCN(C(=O)[C@H](CCC(=O)O)NC(=O)c2cc(-c3ccncc3)nc(-c3ccccc3)n2)CC1 | Not Active | Not Active | soluble | – | Stable | soluble | – | 7.28 | Stable | Not Active | Not Active | – | Not Active | – | >60 | >30 | –

Further compounds by rising pIC50 (P2Y purinoceptor 12), results first:

Row | inhibition (INH) (Cytochrome P450 3A4 [1]) | inhibition (INH) (Cytochrome P450 3A4 [2]) | solubility [3] | pIC50 (Platelet [4]; Homo sapiens, Platelet, Plasma) | Stability (Liver microsome [5]) | solubility [6] | fraction unbound [7] | pIC50 (P2Y purinoceptor 12) | Stability (Liver microsome [9]) | inhibition (INH) (Cytochrome P450 2C9) | inhibition (INH) (Cytochrome P450 2D6) | Compound | Ratio IC50 [8] | inhibition (INH) [10] | Activity (Platelet [13]) [%] | Activity (Platelet [16]) [%] | Activity (Platelet [19]) [%] | also measured
8 | Not Active | Not Active | soluble | – | Stable | soluble | – | 7.34 | Stable | Not Active | Not Active | CCOC(=O)N1CCN(C(=O)[C@H](CCC(=O)O)NC(=O)c2cc(N3CCN(C)CC3)nc(-c3ccccc3)n2)CC1 | – | Not Active | <70 | <30 | – | clearance [11]: 49 mL/min/kg; AUC [12]: 0.164 µM·h; Cmax [14]: 192 nM; bioavailability [15]: 3%; Vd [17]: 0.8 L/kg; half-life [18]: 18 min
9 | Not Active | Not Active | soluble | 6.77 | Stable | soluble | – | 7.40 | Stable | Not Active | Not Active | CCOC(=O)N1CCN(C(=O)[C@H](CCC(=O)O)NC(=O)c2cc(C3CCC(O)CC3)nc(-c3ccccc3)n2)CC1 (some centres undefined) | 4.3 | Not Active | <70 | <30 | – | AUC [12]: 0.0782 µM·h; Cmax [14]: 46.3 nM
10 | Not Active | Not Active | soluble | 5.69 | Stable | soluble | – | 7.44 | Stable | Not Active | Not Active | CCOC(=O)N1CCN(C(=O)[C@H](CCC(=O)O)NC(=O)c2cc(C(C)(C)C)nc(-c3ccccc3)n2)CC1 | 57 | Not Active | – | >60 | >30 | –
11 | Not Active | Not Active | soluble | 6.93 | Stable | soluble | – | 7.46 | Stable | Not Active | Not Active | CCOC(=O)N1CCN(C(=O)[C@H](CCC(=O)O)NC(=O)c2cc(C(C)(C)O)nc(-c3ccccc3)n2)CC1 | 3.4 | Not Active | <70 | <30 | – | AUC [12]: 0.109 µM·h; Cmax [14]: 56.1 nM
12 | Not Active | Not Active | soluble | 7.24 | Stable | soluble | 0.085 | 7.60 | Stable | Not Active | Not Active | CCOC(=O)N1CCN(C(=O)[C@H](CCC(=O)O)NC(=O)c2cc(N[C@@H]3CCOC3)nc(-c3ccccc3)n2)CC1 | 2.3 | Not Active | <70 | <30 | – | –
13 | – | – | – | – | – | – | 0.034 | 7.82 | – | – | – | CCOC(=O)N1CCN(C(=O)[C@H](CCC(=O)O)NC(=O)c2cc([C@H]3C[C@@H]3COC)nc(-c3ccccc3)n2)CC1 | 5.8 | – | – | – | – | pIC50 (Platelet [4]; platelet): 7.06
14 | Not Active | Not Active | soluble | 7.68 | Stable | soluble | – | 8.52 | Stable | Not Active | Not Active | CCCCOC(=O)N1CCN(C(=O)[C@H](CCC(=O)O)NC(=O)c2cc(N3CC[C@H](OC)C3)nc(-c3ccccc3)n2)CC1 | 7 | Not Active | – | – | – | clearance [11]: 24 mL/min/kg; AUC [12]: 1.17 µM·h; Cmax [14]: 1690 nM; bioavailability [15]: 9%; Vd [17]: 0.5 L/kg; half-life [18]: 72 min
